A selection: hits, their analogues and other compounds. The true share with any hit is near 2%.
RAD52 inh: blocks human RAD52 DNA annealing. inhibition, % at 18.7 µM. 360,000 tested, 0.46% active. recombinant RAD52 DNA annealing, FRET fluorescence. P43351. AID 651710;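 active = every replicate showing at least 50% inhibition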
Target sequence (P43351 whole entry, looked up): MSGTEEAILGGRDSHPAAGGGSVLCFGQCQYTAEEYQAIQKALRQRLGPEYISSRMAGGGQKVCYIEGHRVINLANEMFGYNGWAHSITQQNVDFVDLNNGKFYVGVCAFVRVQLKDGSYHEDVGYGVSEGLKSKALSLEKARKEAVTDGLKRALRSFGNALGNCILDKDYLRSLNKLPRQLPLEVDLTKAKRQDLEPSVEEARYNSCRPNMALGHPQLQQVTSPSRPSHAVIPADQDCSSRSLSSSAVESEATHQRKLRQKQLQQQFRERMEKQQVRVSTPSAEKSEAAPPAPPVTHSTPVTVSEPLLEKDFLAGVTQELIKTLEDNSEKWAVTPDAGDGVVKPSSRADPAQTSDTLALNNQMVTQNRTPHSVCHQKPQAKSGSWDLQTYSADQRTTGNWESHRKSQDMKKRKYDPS
RAD54 branch: inhibitors of human RAD54 branch migration | Q92698 | RAD54 Holliday junction branch migration, FAM/BHQ fluorescence | inhibition, % at 10.4 µM | 360,000 tested, 0.14% active | AID 602329;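 active = mean normalized replicate activity at least 40 and at least half of replicates scoring 40 or more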;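 note: inhibitors cause a drop in the FAM fluorescence signal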
PglD inh: PglD (C. jejuni) enzyme inhibition. purified PglD enzyme, DTNB colorimetric CoA detection. inhibition, % at 12.5 µM. 360,000 tested, 0.098% active. AID 602405; in the data active = inhibition above about 16%, passing the limit was not always enough
E-selectin induc: induces E-selectin expression in human endothelial cells; P16581; HUVEC E-selectin immunofluorescence imaging; normalized: neutral wells 0, TNF-alpha wells 100; activation, % at 7.58 µM; 260,000 tested, 0.37% active; AID 686992;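 active = mean E-selectin-positive cell signal at least 10% of the positive control, reached in at least 60% of replicates, without over 20% cell loss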
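Test system: HUVEC | Signal: Immunofluorescence imaging | Read-out: Percent E-selectin-positive cells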
XiGFP reactiv: activators of X-chromosome reactivation in mouse fibroblasts | activation, % at 7.58 µM | XiGFP mouse fibroblasts, % GFP-positive cells imaging, 3 d; cells co-treated with 5-aza-dC sensitizer; scaled so ellipticine positive control = 100% | 360,000 tested, 0.055% active;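 active = mean normalized replicate activation at least 10% and every replicate at or above 10%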
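System: 68-5-11 XiGFP fibroblast line; Timing: 3 days compound exposure; Compound dosing: one concentration, pinned; Benchmarks: positive control ellipticine, 6 µM final; Buffer or medium: DMEM containing 5-aza-dC.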
Ecoli rRNA inh: inhibits bacterial ribosomal RNA function over humanized ribosomes. 350,000 tested, 1.6% active. E. coli WT GFP vs humanized-ribosome RFP mutants, fluorescence, 24 h; hits give low values; DMSO median 0, no signal -100. AID 720706. GFP signal change (wild-type ribosome), % (concentration not given with the values);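 active = significant combined selectivity score with lowered wild-type GFP, culture density cut under 30%, mutant RFP and density less affected; inactive = any of these conditions unmet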
Numbers stand for hits; – = inactive; · = no result shown.

SMILES	RAD52 inh	RAD54 branch	PglD inh	E-selectin induc	XiGFP reactiv	Ecoli rRNA inh
O=C(NC(O)C(=O)c1ccccc1)c1ccccn1 (stereo unspecified)	–	–	–	50	–	–
COc1cc(C2SCCS2)cc(Br)c1Oc1ncccc1[N+](=O)[O-]	–	–	–	61	–	–
CCC(=O)Nc1cccc(C(=O)OCC(=O)c2ccccc2Cl)c1	·	–	–	·	·	·
COc1ccc2nc(NC(=O)C34CC5CC(CC(NC(C)=O)(C5)C3)C4)sc2c1	–	–	–	–	–	-27
CCOc1ccc2nc(NC(=O)C34CC5CC(CC(NC(C)=O)(C5)C3)C4)sc2c1	–	–	–	–	–	-33
O=C(O)c1cccc(S(=O)(=O)N(Cc2ccccc2)c2ccccc2)c1	–	·	·	·	–	–
Cc1csc2c(N3CCCCC3)ncnc12	–	·	·	·	–	–
CCC(=O)N1C[C@@H](C)[C@H](OC)CN(C)C(=O)c2ccc(NC(=O)c3ccccc3)cc2OC[C@H]1C	–	–	–	–	–	–
C[C@@H]1CN([C@H](C)CO)C(=O)c2cc(NC(=O)c3ccncc3)ccc2O[C@H]1CN(C)Cc1ccncc1	–	–	–	–	–	–
C[C@@H]1CN([C@H](C)CO)C(=O)c2cc(NC(=O)CCCCCC(=O)Nc3ccccc3N)ccc2O[C@@H]1CN(C)C(=O)Nc1ccc2c(c1)OCO2	–	–	–	100	–	–
O=C(c1ccccc1)C1C(c2ccccc2)C1[N+](=O)[O-] (stereo unspecified)	–	–	–	–	–	–
O=C(NCc1ccccc1)c1cc(-c2ccncc2)nc2ccccc12	–	–	–	·	–	–
O=C(Nc1ccc(Oc2ccccc2)cc1)c1csc([C@@H]2O[C@H](CO)[C@@H](O)[C@H]2O)n1	–	–	–	–	–	-31
COC(=O)c1cc(NC(=O)Nc2cccc(Cl)c2)ccc1Cl	–	–	–	·	·	-51.0
COCCC(=O)N1CCC(Oc2ccc(C(=O)N3CCCCCC3)cc2)CC1	–	–	–	·	–	–
Cc1cccc(N2C(=O)C(O)=C(C(=O)c3cccs3)C2c2cccc(Oc3ccccc3)c2)n1 (stereo unspecified)	–	–	–	·	–	·
CN(C)C(=O)c1ccc(-c2ccc([C@@H]3[C@@H](CO)N(C(=O)C4CCOCC4)[C@H]3C#N)cc2)cc1	–	–	–	–	–	–
Cc1ccc(C(=O)Nc2nc(C)c(C(=O)Nc3ccc4c(c3)CCC4)s2)cc1	–	–	–	–	–	-30
O=C(O)c1ccc(C(=O)Nc2ccc(F)cc2)cc1	–	–	–	–	–	–
COc1ccc(-c2nnc3sc(C(C)N4C(=O)c5ccccc5C4=O)nn23)cc1 (stereo unspecified)	–	–	–	–	–	-44.7
Cc1ccc2nc(NC(=O)C3CCN(S(=O)(=O)c4cccs4)CC3)sc2c1	·	–	–	·	·	·
COc1nc(NCCc2ccc(OC)c(OC)c2)nc(OC)n1	·	–	–	·	·	·
CCc1nc2ccc(C(=O)NCCOc3ccc(OC)cc3)cn2c1N(C)Cc1ccc(N(C)C)cc1	–	–	–	–	–	-23.4
O=[N+]([O-])c1ccc(N/N=C/c2ccccc2O)cc1	–	–	–	·	–	-19
CCn1nc(C(=O)OCc2cccc(S(=O)(=O)N(C)C)c2)c2ccccc2c1=O	–	·	·	–	–	-25
Cc1ccc(-c2c(C(=O)O)c(C(=O)O)c3n2CCC3)cc1	–	·	·	–	–	–
Cc1cccc(N2C(=O)C(O)=C(C(=O)c3cccs3)C2c2ccccc2)n1 (stereo unspecified)	–	·	·	–	–	-31.6
COc1ccc(NC(=O)CC2C(=O)N(c3ccc(OC)cc3)C(=S)N2NC(=O)c2cccc(F)c2)cc1 (stereo unspecified)	·	·	·	–	–	·
COc1ccccc1C(=O)OCc1c(-c2ccccc2)ncc2ccccc12	–	–	–	–	–	-25.1
Nc1ccc2c(c1)Cc1cc(Cl)c(Cl)cc1-2	–	–	–	–	–	–

Screening results (PubChem)
